ChEMBL document CHEMBL1143049, “Preparation, biological activity and endogenous occurrence of N6-benzyladenosines” (Bioorg Med Chem, 2007)

Experiments:
B16 = experiment: Antitumor activity against mouse B16 cells after 72 hrs by Calcein AM assay; type: functional, cell-based; details: B16, 72 h
How it was run: (§1)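 Cells grown in DMEM at 37 °C under 5% CO2. Compounds added after 12 h preincubation in 96-well plates, final 0.5-170 μM, with 0.6% final DMSO, then 72 h exposure. Viable cells stained with Calcein AM for 1 h and read at 485/538 nm. IC50 (concentration lethal to 50% of cells) taken from dose-response curves. Run in quadruplicate.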

[1] = Cytotoxicity against mouse NIH 3T3 cells after 72 hrs by Calcein AM assay; type: cell-based; details: NIH3T3, 72 h; how it was run: as §1
Amaranthus [2] = experiment: Cytokinin activity in Amaranthus cotyledons assessed as dark induction of betacyanin synthesis at 0.01 mmol/L relative to 6-Benzylaminopurine; type: functional
How it was run: (§2)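 Dark induction of betacyanin in excised Amaranthus cotyledons. DMSO stock brought to 10^-3 M in water, diluted into assay medium (DMSO ≤0.2%). Tested over 10^-4 to 10^-8 M, five replicates per concentration, assay repeated at least three times. Response at the optimal concentration expressed relative to BAP at its optimum (set to 100).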

Triticum aestivum [3] = experiment: Cytokinin activity in wheat assessed as retention of chlorophyll in excised wheat leaves at 0.1 mmol/L relative to 6-Benzylaminopurine by senescence assay; type: functional
How it was run: (§3)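 Senescence assay measuring chlorophyll retention in excised wheat leaves. DMSO stocks brought to 10^-3 M with water, then diluted in assay medium to a final DMSO of at most 0.2%. Concentrations 10^-4 to 10^-8 M, quintuplicate, repeated at least three times. Response at the optimal concentration normalised to BAP optimum = 100.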

Nicotiana tabacum [4] = experiment: Cytokinin activity in tobacco assessed as stimulation of callus growth at 1 umol/L relative to 6-Benzylaminopurine; type: functional
How it was run: (§4)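 Stimulation of tobacco callus growth. Compounds dissolved in DMSO, brought to 10^-3 M in water and diluted into medium (DMSO ≤0.2%). Range 10^-4 to 10^-8 M, five replicates per concentration, at least three independent repeats. Activity at the optimal concentration given relative to BAP's optimal response, taken as 100.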

[5] = molecular target: T1, Histidine kinase 3 (Arabidopsis thaliana) (UniProt Q9C5U1); experiment: Activation of Arabidopsis thaliana AHK3 cytokinin receptor relative to trans-zeatin; parameters: concentration or dose not given beside the values
T1 sequence (whole entry): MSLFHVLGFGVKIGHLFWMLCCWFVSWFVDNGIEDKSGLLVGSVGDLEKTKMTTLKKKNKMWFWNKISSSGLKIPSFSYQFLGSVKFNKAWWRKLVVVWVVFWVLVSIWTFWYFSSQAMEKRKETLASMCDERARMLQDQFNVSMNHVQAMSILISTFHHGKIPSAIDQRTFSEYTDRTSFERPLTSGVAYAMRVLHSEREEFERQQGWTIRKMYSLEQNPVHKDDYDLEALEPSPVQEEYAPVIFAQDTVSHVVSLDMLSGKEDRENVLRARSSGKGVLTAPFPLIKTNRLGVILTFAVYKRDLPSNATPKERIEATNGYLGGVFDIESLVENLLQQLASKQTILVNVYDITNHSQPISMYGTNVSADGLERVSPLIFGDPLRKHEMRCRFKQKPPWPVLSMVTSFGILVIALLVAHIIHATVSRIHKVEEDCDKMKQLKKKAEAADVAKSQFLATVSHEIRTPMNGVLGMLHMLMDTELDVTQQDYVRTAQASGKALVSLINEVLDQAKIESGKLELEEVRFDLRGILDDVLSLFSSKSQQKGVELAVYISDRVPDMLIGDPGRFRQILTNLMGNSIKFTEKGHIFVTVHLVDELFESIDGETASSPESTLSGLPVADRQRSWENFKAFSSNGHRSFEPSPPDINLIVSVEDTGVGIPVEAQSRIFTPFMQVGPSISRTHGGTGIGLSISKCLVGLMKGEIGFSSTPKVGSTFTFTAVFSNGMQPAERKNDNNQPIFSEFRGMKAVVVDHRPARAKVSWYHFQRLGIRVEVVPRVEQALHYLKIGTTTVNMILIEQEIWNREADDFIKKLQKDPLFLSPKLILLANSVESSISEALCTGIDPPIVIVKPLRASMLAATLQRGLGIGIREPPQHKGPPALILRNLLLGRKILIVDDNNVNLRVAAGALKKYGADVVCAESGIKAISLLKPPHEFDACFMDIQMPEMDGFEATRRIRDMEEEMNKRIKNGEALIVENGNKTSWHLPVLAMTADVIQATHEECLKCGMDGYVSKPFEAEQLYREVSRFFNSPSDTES
How it was run: (§5)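 E. coli KMI001 carrying pSTV28-AHK3 or pIN-III-AHK4, precultured overnight at 25 °C in M9 + 0.1% casamino acids to OD600 ~1. Diluted 1:600, compound or solvent added, then incubated at 25 °C for 28 h (AHK3) or 17 h (CRE1/AHK4). Supernatant incubated with 4-methylumbelliferyl β-D-galactoside for 1 h at 37 °C and stopped with Na2CO3. Fluorescence read at 365/460 nm. β-galactosidase expressed as nmol 4-MU × OD600⁻¹ × h⁻¹.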

[6] = molecular target: Histidine kinase 4 (Arabidopsis thaliana) (UniProt Q9C5U0); experiment: Activation of Arabidopsis thaliana CRE1/AHK4 cytokinin receptor relative to trans-zeatin; parameters: concentration or dose not given beside the values; how it was run: as §5
Chain of Histidine kinase 4 (Arabidopsis thaliana) (Q9C5U0 whole entry): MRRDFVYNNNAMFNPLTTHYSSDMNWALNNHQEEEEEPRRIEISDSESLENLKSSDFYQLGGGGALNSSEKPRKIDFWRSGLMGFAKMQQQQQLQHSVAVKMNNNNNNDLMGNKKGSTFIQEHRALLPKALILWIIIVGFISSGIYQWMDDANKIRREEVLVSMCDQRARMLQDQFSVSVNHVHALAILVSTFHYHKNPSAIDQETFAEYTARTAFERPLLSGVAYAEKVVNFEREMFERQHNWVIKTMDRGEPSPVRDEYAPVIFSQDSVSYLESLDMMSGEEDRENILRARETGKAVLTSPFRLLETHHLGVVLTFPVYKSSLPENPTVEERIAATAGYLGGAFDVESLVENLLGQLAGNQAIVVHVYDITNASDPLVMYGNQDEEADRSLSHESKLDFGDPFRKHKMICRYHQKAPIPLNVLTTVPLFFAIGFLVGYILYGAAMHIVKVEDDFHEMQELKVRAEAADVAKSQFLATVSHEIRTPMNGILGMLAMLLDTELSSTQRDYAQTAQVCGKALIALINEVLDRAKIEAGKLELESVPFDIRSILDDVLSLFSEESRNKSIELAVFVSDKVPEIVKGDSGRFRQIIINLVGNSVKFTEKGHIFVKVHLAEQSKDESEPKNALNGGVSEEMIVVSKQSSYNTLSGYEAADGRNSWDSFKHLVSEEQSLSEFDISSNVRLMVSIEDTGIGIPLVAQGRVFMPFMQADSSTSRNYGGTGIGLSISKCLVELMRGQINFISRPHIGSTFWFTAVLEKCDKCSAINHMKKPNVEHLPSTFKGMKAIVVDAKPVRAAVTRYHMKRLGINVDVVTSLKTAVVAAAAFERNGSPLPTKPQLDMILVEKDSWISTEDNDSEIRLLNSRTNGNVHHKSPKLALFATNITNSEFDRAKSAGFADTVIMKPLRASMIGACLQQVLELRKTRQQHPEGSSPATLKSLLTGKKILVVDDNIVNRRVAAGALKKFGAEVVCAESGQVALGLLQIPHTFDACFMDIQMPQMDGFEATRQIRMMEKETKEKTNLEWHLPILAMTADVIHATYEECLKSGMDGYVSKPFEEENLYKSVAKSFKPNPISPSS

HOS = experiment: Antitumor activity against human HOS cells after 72 hrs by Calcein AM assay; type: functional, cell-based; how it was run: as §1
K562 = experiment: Antitumor activity against human K562 cells after 72 hrs by Calcein AM assay; type: functional, cell-based; details: K562, 72 h; how it was run: as §1
[7] = Antitumor activity against human MCF cells after 72 hrs by Calcein AM assay; type: functional, cell-based; how it was run: as §1
CCRF-CEM = experiment: Antitumor activity against human CEM cells after 72 hrs by Calcein AM assay; type: functional, cell-based; how it was run: as §1
HL-60 = experiment: Antitumor activity against human HL60 cells after 72 hrs by Calcein AM assay; type: functional, cell-based; details: HL-60, 72 h; how it was run: as §1
G-361 = experiment: Antitumor activity against human G361 cells after 72 hrs by Calcein AM assay; type: functional, cell-based; details: G-361, 72 h; how it was run: as §1
Amaranthus [8] = experiment: Cytokinin activity in Amaranthus cotyledons assessed as dark induction of betacyanin synthesis at 0.1 mmol/L relative to 6-Benzylaminopurine; type: functional; how it was run: as §2
Nicotiana tabacum [9] = experiment: Cytokinin activity in tobacco assessed as stimulation of callus growth at 0.01 mmol/L relative to 6-Benzylaminopurine; type: functional; how it was run: as §4
Triticum aestivum [10] = experiment: Cytokinin activity in wheat assessed as retention of chlorophyll in excised wheat leaves at 0.01 mmol/L relative to 6-Benzylaminopurine by senescence assay; type: functional; how it was run: as §3

Row | Compound | IC50 (B16) | Activity [5] | Activity [6] | IC50 (HOS) | IC50 (K562) | IC50 [7] | IC50 (CCRF-CEM) | IC50 (HL-60) | IC50 (G-361) | IC50 [1] | Activity (Amaranthus [2]) | Activity (Triticum aestivum [3]) | Activity (Nicotiana tabacum [4]) | Activity (Amaranthus [8]) | Activity (Nicotiana tabacum [9]) | Activity (Triticum aestivum [10])
1 | OC[C@H]1O[C@@H](n2cnc3c(NCc4ccccc4Cl)ncnc32)[C@H](O)[C@@H]1O | > 167 µM | 0.02% | 0.04% | > 167 µM | 64 µM | > 167 µM | 14.5 µM | 1.6 µM | – | > 167 µM | 113% | 119% | 93% | – | – | –
2 | COc1ccc(CNc2ncnc3c2ncn3[C@@H]2O[C@H](CO)[C@@H](O)[C@H]2O)cc1 | 19.5 µM | 2.45% | 0.22% | > 167 µM | 156 µM | > 167 µM | > 167 µM | > 167 µM | 115 µM | – | – | 65.5% | 2% | 17% | – | –
3 | OC[C@H]1O[C@@H](n2cnc3c(NCc4ccc(F)c(F)c4F)ncnc32)[C@H](O)[C@@H]1O | > 167 µM | – | – | > 167 µM | > 167 µM | > 167 µM | 58.2 µM | 13 µM | > 167 µM | – | – | 144% | – | 95% | 94% | –
4 | OC[C@H]1O[C@@H](n2cnc3c(NCc4ccc(F)cc4)ncnc32)[C@H](O)[C@@H]1O | – | 7.67% | 0.39% | 13.2 µM | 2.7 µM | 21 µM | 1.25 µM | 1.2 µM | > 167 µM | 44.3 µM | 71% | 148% | 100% | – | – | –
5 | OC[C@H]1O[C@@H](n2cnc3c(NCc4cccc(F)c4)ncnc32)[C@H](O)[C@@H]1O | – | 0.99% | 0.36% | > 167 µM | 7.6 µM | 15.3 µM | 4 µM | 0.92 µM | > 167 µM | 84 µM | 92% | 220% | – | – | 91% | –
6 | COc1ccccc1CNc1ncnc2c1ncn2[C@@H]1O[C@H](CO)[C@@H](O)[C@H]1O | > 167 µM | 0.04% | 0.12% | > 167 µM | 8.9 µM | > 167 µM | 3.2 µM | 2.3 µM | > 167 µM | 140 µM | 86% | 198% | – | – | 108% | –
7 | OC[C@H]1O[C@@H](n2cnc3c(NCc4ccc(F)cc4Cl)ncnc32)[C@H](O)[C@@H]1O | > 167 µM | – | – | > 167 µM | 15.6 µM | > 167 µM | 20.9 µM | 9 µM | > 167 µM | > 167 µM | – | 165% | – | 115% | 98% | –
8 | OC[C@H]1O[C@@H](n2cnc3c(NCc4cccc(Cl)c4)ncnc32)[C@H](O)[C@@H]1O | – | 2.63% | 0.15% | > 167 µM | 27.7 µM | 26.9 µM | 1.6 µM | 0.75 µM | > 167 µM | > 167 µM | 139% | 72% | – | – | 96% | –
9 | OC[C@H]1O[C@@H](n2cnc3c(NCc4ccccc4F)ncnc32)[C@H](O)[C@@H]1O | > 167 µM | 2.91% | 0.12% | > 167 µM | 33.2 µM | > 167 µM | 4.6 µM | 3.2 µM | – | > 167 µM | 96% | 118% | 100% | – | – | –
10 | OC[C@H]1O[C@@H](n2cnc3c(NCc4ccccc4)ncnc32)[C@H](O)[C@@H]1O [N6-BENZYLADENOSINE] | > 167 µM | 2.53% | 0.35% | > 167 µM | 5.5 µM | 5.4 µM | 1.4 µM | 0.94 µM | > 167 µM | 39 µM | – | – | – | – | – | –

Second part, led by results:

Row | IC50 (B16) | Activity [5] | Activity [6] | IC50 (HOS) | IC50 (K562) | IC50 [7] | IC50 (CCRF-CEM) | IC50 (HL-60) | IC50 (G-361) | Compound | IC50 [1] | Activity (Amaranthus [2]) | Activity (Triticum aestivum [3]) | Activity (Nicotiana tabacum [4]) | Activity (Amaranthus [8]) | Activity (Nicotiana tabacum [9]) | Activity (Triticum aestivum [10])
11 | > 167 µM | – | – | > 167 µM | 19.7 µM | > 167 µM | 5 µM | 8 µM | > 167 µM | OC[C@H]1O[C@@H](n2cnc3c(NCc4cccc(Br)c4)ncnc32)[C@H](O)[C@@H]1O | > 167 µM | – | 89% | – | 151% | 82% | –
12 | > 167 µM | – | – | > 167 µM | 10 µM | > 167 µM | 12.3 µM | 6.6 µM | > 167 µM | OC[C@H]1O[C@@H](n2cnc3c(NCc4ccccc4Br)ncnc32)[C@H](O)[C@@H]1O | > 167 µM | – | – | – | 147% | 100% | 86%
13 | > 167 µM | – | – | > 167 µM | 106 µM | 127 µM | 86.7 µM | 96.3 µM | 128 µM | OC[C@H]1O[C@@H](n2cnc3c(NCc4ccc(Cl)cc4Cl)ncnc32)[C@H](O)[C@@H]1O | – | – | – | – | 3% | 70% | 5%
14 | > 167 µM | 1.12% | 0.14% | > 167 µM | > 167 µM | > 167 µM | 7.6 µM | 4.9 µM | – | COc1cccc(CNc2ncnc3c2ncn3[C@@H]2O[C@H](CO)[C@@H](O)[C@H]2O)c1 | > 167 µM | – | 209% | 92% | 98% | – | –
15 | > 167 µM | – | – | > 167 µM | > 167 µM | > 167 µM | 19.1 µM | 6.4 µM | > 167 µM | Cc1cccc(CNc2ncnc3c2ncn3[C@@H]2O[C@H](CO)[C@@H](O)[C@H]2O)c1 | > 167 µM | 96% | 143% | 90% | – | – | –
16 | > 167 µM | 0.81% | 0.23% | > 167 µM | 218 µM | > 167 µM | 10.2 µM | 1.7 µM | > 167 µM | OC[C@H]1O[C@@H](n2cnc3c(NCc4ccc(Cl)cc4)ncnc32)[C@H](O)[C@@H]1O | > 167 µM | 35% | 104% | 46% | – | – | –
